Experimental data reported in ChEMBL document CHEMBL4376838, “Discovery of Novel Celastrol Derivatives as Hsp90-Cdc37 Interaction Disruptors with Antitumor Activity” (J Med Chem, 2019).

Columns and labels:
A549 [1] = test: Antiproliferative activity against human A549 cells assessed as inhibition of cell growth at 1.5 uM incubated for 48 hrs by MTT assay relative to control; assay type: functional; settings: A549, 48 h, read-out: GI
HOS = test: Antiproliferative activity against human HOS cells assessed as inhibition of cell growth incubated for 48 hrs by MTT assay; assay type: functional, cell-based
Method in brief: (§1)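 MTT read-out. Cells seeded at 5.0 × 10⁴ cells/ml and cultured 24 h, then exposed to the drug over a range of concentrations for 48 h, with matching DMSO as control. MTT (5 mg/ml) added for 4 h, supernatant removed, formazan dissolved in DMSO, OD read at 570 nm. Run in triplicate, mean ± SD (n = 3).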

MCF7 = test: Antiproliferative activity against human MCF7 cells assessed as inhibition of cell growth incubated for 48 hrs by MTT assay; assay type: functional, cell-based; settings: MCF7, 48 h; method in brief: as §1
A549 [2] = test: Antiproliferative activity against human A549 cells assessed as inhibition of cell growth incubated for 48 hrs by MTT assay; assay type: functional, cell-based; settings: A549, 48 h; method in brief: as §1
HepG2 = test: Antiproliferative activity against human HepG2 cells assessed as inhibition of cell growth incubated for 48 hrs by MTT assay; assay type: functional, cell-based; settings: HepG2, 48 h; method in brief: as §1

| Compound | inhibition of growth at 1.5 µM (A549 [1]) [%] | further results |
| --- | --- | --- |
| CC1=C(O)C(=O)C=C2C1=CC=C1[C@@]2(C)CC[C@@]2(C)[C@@H]3C[C@](C)(C(=O)OCCCCOC(=O)/C(C#N)=C/c4ccc(C)cc4)CC[C@]3(C)CC[C@]12C | 16.5 |  |
| CC1=C(O)C(=O)C=C2C1=CC=C1[C@@]2(C)CC[C@@]2(C)[C@@H]3C[C@](C)(C(=O)OCCCCOC(=O)/C=C/c4ccccc4)CC[C@]3(C)CC[C@]12C | 13.3 |  |
| CC1=C(O)C(=O)C=C2C1=CC=C1[C@@]2(C)CC[C@@]2(C)[C@@H]3C[C@](C)(C(=O)OCCCCOC(=O)/C=C(\C#N)c4ccccc4)CC[C@]3(C)CC[C@]12C | 3.19 |  |
| COC(=O)[C@]12CCC(C)(C)C[C@H]1[C@H]1C(=O)C=C3[C@@]4(C)C=C(C#N)C(=O)C(C)(C)[C@@H]4CC[C@@]3(C)[C@]1(C)CC2 [BARDOXOLONE METHYL] |  | IC50 (HOS): 660 nM; IC50 (MCF7): 850 nM; IC50 (A549 [2]): 520 nM; IC50 (HepG2): 520 nM |
| CC1=C(O)C(=O)C=C2C1=CC=C1[C@@]2(C)CC[C@@]2(C)[C@@H]3C[C@](C)(C(=O)OCCCOC(=O)/C=C(\C#N)c4ccc(C(F)(F)F)cc4)CC[C@]3(C)CC[C@]12C | 24.5 |  |
| CC1=C(O)C(=O)C=C2C1=CC=C1[C@@]2(C)CC[C@@]2(C)[C@@H]3C[C@](C)(C(=O)OCCOC(=O)/C=C/c4ccc(C(F)(F)F)cc4)CC[C@]3(C)CC[C@]12C | 26 |  |
| COc1ccc(/C=C/C(=O)OCCCCOC(=O)[C@]2(C)CC[C@]3(C)CC[C@]4(C)C5=CC=C6C(=CC(=O)C(O)=C6C)[C@]5(C)CC[C@@]4(C)[C@@H]3C2)cc1 | 20.6 |  |
| CC1=C(O)C(=O)C=C2C1=CC=C1[C@@]2(C)CC[C@@]2(C)[C@@H]3C[C@](C)(C(=O)OCCCCOC(=O)/C=C(\C#N)c4ccc(C)cc4)CC[C@]3(C)CC[C@]12C | 9.74 |  |
| CC1=C(O)C(=O)C=C2C1=CC=C1[C@@]2(C)CC[C@@]2(C)[C@@H]3C[C@](C)(C(=O)OCCCOC(=O)/C(C#N)=C/c4ccc(C(F)(F)F)cc4)CC[C@]3(C)CC[C@]12C | 19.4 |  |
| CC1=C(O)C(=O)C=C2C1=CC=C1[C@@]2(C)CC[C@@]2(C)[C@@H]3C[C@](C)(C(=O)OCCCCOC(=O)/C=C/c4ccc(C)cc4)CC[C@]3(C)CC[C@]12C | 19.9 |  |
| CC1=C(O)C(=O)C=C2C1=CC=C1[C@@]2(C)CC[C@@]2(C)[C@@H]3C[C@](C)(C(=O)OCCOC(=O)/C=C(\C#N)c4ccc(C)cc4)CC[C@]3(C)CC[C@]12C | 20.4 |  |
| CC1=C(O)C(=O)C=C2C1=CC=C1[C@@]2(C)CC[C@@]2(C)[C@@H]3C[C@](C)(C(=O)OCCCOC(=O)/C=C/c4ccc(C(F)(F)F)cc4)CC[C@]3(C)CC[C@]12C | 37.6 |  |
| COc1ccc(/C=C(\C#N)C(=O)OCCCCOC(=O)[C@]2(C)CC[C@]3(C)CC[C@]4(C)C5=CC=C6C(=CC(=O)C(O)=C6C)[C@]5(C)CC[C@@]4(C)[C@@H]3C2)cc1 | 3.07 |  |
| CC1=C(O)C(=O)C=C2C1=CC=C1[C@@]2(C)CC[C@@]2(C)[C@@H]3C[C@](C)(C(=O)OCCCOC(=O)/C(C#N)=C/c4ccccc4)CC[C@]3(C)CC[C@]12C | 19.1 |  |
| CC1=C(O)C(=O)C=C2C1=CC=C1[C@@]2(C)CC[C@@]2(C)[C@@H]3C[C@](C)(C(=O)OCCOC(=O)/C=C/c4ccc(F)cc4)CC[C@]3(C)CC[C@]12C | 27.7 |  |
| CC1=C(O)C(=O)C=C2C1=CC=C1[C@@]2(C)CC[C@@]2(C)[C@@H]3C[C@](C)(C(=O)OCCCOC(=O)/C=C/c4ccc(F)cc4)CC[C@]3(C)CC[C@]12C | 37.6 |  |
| COc1ccc(/C=C/C(=O)OCCCOC(=O)[C@]2(C)CC[C@]3(C)CC[C@]4(C)C5=CC=C6C(=CC(=O)C(O)=C6C)[C@]5(C)CC[C@@]4(C)[C@@H]3C2)cc1 | 34.1 |  |
| CC1=C(O)C(=O)C=C2C1=CC=C1[C@@]2(C)CC[C@@]2(C)[C@@H]3C[C@](C)(C(=O)OCCCCOC(=O)/C(C#N)=C/c4ccccc4)CC[C@]3(C)CC[C@]12C | 16.2 |  |
| CC1=C(O)C(=O)C=C2C1=CC=C1[C@@]2(C)CC[C@@]2(C)[C@@H]3C[C@](C)(C(=O)OCCOC(=O)/C=C/c4ccccc4)CC[C@]3(C)CC[C@]12C | 23 |  |
| CC1=C(O)C(=O)C=C2C1=CC=C1[C@@]2(C)CC[C@@]2(C)[C@@H]3C[C@](C)(C(=O)OC/C=C/COC(=O)/C=C(\C#N)c4ccccc4)CC[C@]3(C)CC[C@]12C |  | IC50 (HOS): 4780 nM; IC50 (MCF7): 2860 nM; IC50 (A549 [2]): 3540 nM; IC50 (HepG2): 3450 nM |
| COc1ccc(/C(C#N)=C/C(=O)OC/C=C/COC(=O)[C@]2(C)CC[C@]3(C)CC[C@]4(C)C5=CC=C6C(=CC(=O)C(O)=C6C)[C@]5(C)CC[C@@]4(C)[C@@H]3C2)cc1 |  | IC50 (HOS): 1790 nM; IC50 (MCF7): 1440 nM; IC50 (A549 [2]): 1340 nM; IC50 (HepG2): 2710 nM |
| CC1=C(O)C(=O)C=C2C1=CC=C1[C@@]2(C)CC[C@@]2(C)[C@@H]3C[C@](C)(C(=O)OCCCCOC(=O)/C=C/c4ccc(F)cc4)CC[C@]3(C)CC[C@]12C | 14.7 |  |
